This is an account of results in the array DNA melting data of Ke et al. (doi:10.1101/2024.01.08.574731).

Series [1] in a line: melting temperature; fluorescence melt of hairpins on a sequencing array, two-state fit, raised by 9.35 °C to match UV melts. Particulars: sodium 0.088 M. In a few lines: (§1)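 Melting temperature and folding enthalpy were obtained by bootstrapped two-state fitting. Fits used Cy3 fluorescence of library hairpins with annealed Cy3 and quencher oligos on a sequenced MiSeq flow cell, imaged in 50 mM Na-HEPES pH 8.0, 25 mM NaCl in 2.5 °C steps up to 60 °C and normalised to pre-quench Cy3 and control constructs. Four replicates were combined by inverse-variance weighting, and fitted temperatures were raised by 9.35 °C to match UV melts.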

Series [2] in a line: folding enthalpy; higher = less favourable; fluorescence melt of hairpins on a sequencing array, two-state fit. The conditions noted are these: sodium 0.088 M. In a few lines: as §1

With GGATCCCGAAAGGGTCC (((.(((....)))))), the Tm in series [1] came to 60.1 °C. Moreover, the folding enthalpy in series [2] is -27.8 kcal/mol.
Turning to GGATCCGAAAGGACGTCC ((((((....)))..))), the Tm in series [1] was determined as 31.9 °C. In addition, in series [2], the folding enthalpy is -13.8 kcal/mol.
For GGATCCGAAAGGACTTCC ((((((....)))..))), in that order: 37.5 °C and -19.5 kcal/mol.
The like results for GGATCCGAAAGGAGCTCC ((((((....)))..))) were, in that order, 44.2 °C and -13.4 kcal/mol.
For GGATCCGAAAGGAGTCC ((((((....))).))), in that order: 47.9 °C and -18.5 kcal/mol.
Take GGATCCGGAAACAGATCC (((((.(....).))))): the Tm in series [1] was found to be 41.6 °C. Further, the folding enthalpy in series [2] is -33.1 kcal/mol.
The like results for GGATCGCCGAAAGGCTCC (((..(((....)))))) were, in that order, 30.4 °C and -11 kcal/mol.
Turning to GGATCGGGAAACTGGTCC (((.(.(....).).))), the Tm in series [1] amounted to 39.2 °C. Moreover, the folding enthalpy in series [2] was -30.4 kcal/mol.
Take GGATCTCCGAAAGGATCC (((..(((....)))))): the Tm in series [1] worked out at 42.1 °C. Besides, in series [2], the folding enthalpy is -23.8 kcal/mol.
For GGATCTCGAAAGAGCTCC (((.(((....))).))), in that order: 44.5 °C and -31.7 kcal/mol.
Turning to GGATCTCGAAAGAGTCC (((.(((....)))))), the Tm in series [1] stood at 49.3 °C. Moreover, the folding enthalpy in series [2] is -25.1 kcal/mol.
On to GGATCTGCGAAAGCATCC (((..(((....)))))), for which, in series [1], the Tm was found to be 35.2 °C. Moreover, in series [2], the folding enthalpy was -14.9 kcal/mol.
The like results for GGATCTGGAAACAGACCC ((.((((....)))).)) were, in that order, 42 °C and -32.2 kcal/mol.
For GGATGACGAAAGTCCTCC (((.(((....))).))), in that order: 47.1 °C and -31.5 kcal/mol.
For GGATGACGAAAGTCTTCC (((.(((....))).))), in that order: 52.9 °C and -42.5 kcal/mol.
With GGATGAGGAAACCCATCC (((((.(....).))))), the Tm in series [1] was 44.6 °C. In addition, the folding enthalpy in series [2] was -30.3 kcal/mol.
The like results for GGATGAGGAAACTCACCC ((.((((....)))).)) were, in that order, 39.6 °C and -22.3 kcal/mol.
The like results for GGATGAGGAAACTCATTC (.(((((....))))).) were, in that order, 41.6 °C and -23.7 kcal/mol.
For GGATGCGAAAGCATATCC ((((((....)))..))), in that order: 43.8 °C and -14.9 kcal/mol.
Regarding GGATGCGGAAACGCACCC ((.((((....)))).)), the Tm in series [1] came out at 52.2 °C. Besides, in series [2], the folding enthalpy was -27.4 kcal/mol.
GGATGCGGAAACGTGTCC (((..((....))..))): the Tm in series [1] was found to be 48.4 °C. Besides, in series [2], the folding enthalpy is -34.9 kcal/mol.
The like results for GGATGGCCGAAAGGCTCC (((..(((....)))))) were, in that order, 37.3 °C and -11.6 kcal/mol.
For GGATGGGAAACCATCC ((((((....)))))), in that order: 59.2 °C and -37.3 kcal/mol.
With GGATGGGGAAACCTATCC ((((.((....)).)))), in series [1], the Tm was found to be 47.2 °C. Moreover, the folding enthalpy in series [2] is -29.4 kcal/mol.
GGATGTGGAAACACATTC (.(((((....))))).): the Tm in series [1] stood at 47.6 °C. Also, the folding enthalpy in series [2] is -25.7 kcal/mol.
For GGATTACGAAAGTACTCC (((.(((....))).))), in that order: 41.1 °C and -27.9 kcal/mol.
Take GGATTAGGAAACTGATCC ((((.((....)).)))): in series [1], the Tm was 41.8 °C. In series [2], the folding enthalpy is -33.7 kcal/mol.
The like results for GGATTCCCGAAAGGGTCC (((..(((....)))))) were, in that order, 39.3 °C and -14.6 kcal/mol.
Take GGATTCGAAAGAACATCC ((((((....)))..))): the Tm in series [1] turned out to be 29.4 °C. The folding enthalpy in series [2] was -14.1 kcal/mol.
The like results for GGATTCGAAAGAACCTCC ((((((....)))..))) were, in that order, 37.8 °C and -16.7 kcal/mol.
The like results for GGATTCGAAAGAAGATCC ((((((....)))..))) were, in that order, 28.1 °C and -12.2 kcal/mol.
For GGATTCGAAAGAATCTCC ((((((....)))..))), in that order: 43.8 °C and -14.2 kcal/mol.
Consider GGATTCGCGAAAGCGTCC (((..(((....)))))), for which the Tm in series [1] turned out to be 29.5 °C. The folding enthalpy in series [2] is -10.7 kcal/mol.
For GGATTCGGAAACGAGTTC (.(.(((....))).).), in that order: 28.7 °C and -18.1 kcal/mol.
The like results for GGATTGAAAAATCC (((((....))))) were, in that order, 44.5 °C and -21.7 kcal/mol.
GGATTGGAAACAATCC ((((((....)))))): the Tm in series [1] was 55.5 °C. Further, in series [2], the folding enthalpy was -36.7 kcal/mol.
